This note sets out measurements from ChEMBL document CHEMBL3124769, “Synthesis and antitumor activities of novel dipeptide derivatives derived from dehydroabietic acid” (Bioorg Med Chem Lett, 2014).

Holding throughout (format): functional, cell-based
One assay deals with HCT-116. In words: Cytotoxicity against human HCT116 cells after 48 hrs by MTT assay. As to conditions: HCT-116, 48 h. The procedure, abridged: (§1)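 Cells from the six lines were plated and left to adhere for 24 h. They were then exposed to compounds at 100 to 0.01 µM for 48 h. After that the medium was replaced with complete medium and viability was read by MTT. IC50 came from the concentration series, and each experiment was done three times.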
In general terms: Tetrazolium dyes change colour on reduction, which living cells bring about.

The next assay deals with HepG2. Description: Cytotoxicity against human HepG2 cells after 48 hrs by MTT assay. The settings on record: HepG2, 48 h. In short, it runs like this:
as §1

A further assay deals with HeLa. In words: Cytotoxicity against human HeLa cells after 48 hrs by MTT assay. The procedure, abridged:
as §1

The next assay has as its system NCI-H460. In words: Cytotoxicity against human NCI-H460 cells after 48 hrs by MTT assay. The settings on record: NCI-H460, 48 h. The procedure, abridged: as §1
Assay [1] can be described thus: Cytotoxicity against human Bel7404 cells after 48 hrs by MTT assay. As to conditions: BEL-7404, 48 h. The procedure, abridged:
as §1

In the next assay the test system is SK-OV-3. Description: Cytotoxicity against human SKOV3 cells after 48 hrs by MTT assay. As to conditions: SK-OV-3, 48 h. In short, it runs like this: as §1

Consider `O=c1[nH]cc(F)c(=O)[nH]1` [FLUOROURACIL], for which the IC50 in the assay with HCT-116 was 24.4 µM; with HepG2 it was 27 µM; with HeLa, 80.5 µM; with NCI-H460, 36 µM; in assay [1] it was 26.8 µM.
With `CC(C)c1ccc2c(c1)CC[C@H]1[C@](C)(C(=O)N[C@H](Cc3ccccc3)C(=O)Nc3cccc(F)c3)CCC[C@]21C`, the IC50 in the assay with HCT-116 was determined as 34.8 µM; with HepG2 it was 23.9 µM; in the assay with HeLa it was 13.9 µM; with NCI-H460, 26.1 µM; in assay [1], 27.4 µM; in the assay with SK-OV-3, 33.9 µM.
For `COc1cccc(NC(=O)[C@@H](Cc2ccccc2)NC(=O)[C@]2(C)CCC[C@]3(C)c4ccc(C(C)C)cc4CC[C@@H]23)c1`, the IC50 in the assay on HCT-116 was 35.8 µM; in the assay on HepG2 it was 29.5 µM; with HeLa, 25.8 µM; with NCI-H460, 40.4 µM; in assay [1], 38.5 µM; in the assay on SK-OV-3, 30.5 µM.
For `CC(C)c1ccc2c(c1)CC[C@H]1[C@](C)(C(=O)N[C@H](Cc3ccccc3)C(=O)Nc3cc(Cl)ccc3Cl)CCC[C@]21C`, the 50% inhibitory concentration (IC50) in the assay with HCT-116 was 24.1 µM; with HepG2, 23.4 µM; in the assay on HeLa, 14.9 µM; with NCI-H460, 15.8 µM; in assay [1] it was 31 µM; in the assay with SK-OV-3 it was 21.6 µM.
On to `Cc1ccc(NC(=O)[C@@H](Cc2ccccc2)NC(=O)[C@]2(C)CCC[C@]3(C)c4ccc(C(C)C)cc4CC[C@@H]23)cc1Cl`, for which the IC50 turned out to be 32.3 µM in the assay with HCT-116; 36.9 µM with HepG2; 10.1 µM with HeLa; 26.1 µM with NCI-H460; 41.2 µM in assay [1]; 37.8 µM with SK-OV-3.
`CC(C)c1ccc2c(c1)CC[C@H]1[C@](C)(C(=O)N[C@H](Cc3ccccc3)C(=O)Nc3ccc(Cl)c(Cl)c3)CCC[C@]21C`: the IC50 in the assay with HCT-116 was found to be 40.9 µM; with HepG2, 20.4 µM; in the assay with HeLa, 28.8 µM; in the assay with NCI-H460, 27 µM; in assay [1] it was 44.7 µM; with SK-OV-3 it was 33.1 µM.
Consider `CC(C)c1ccc2c(c1)CC[C@H]1[C@](C)(C(=O)N[C@H](Cc3ccccc3)C(=O)Nc3cccc(Cl)c3)CCC[C@]21C`, for which the IC50 with HCT-116 was determined as 45.9 µM; with HepG2 it was 24.7 µM; with HeLa, 13.1 µM; with NCI-H460, 26.3 µM; in assay [1], 23.8 µM; in the assay with SK-OV-3, 30.6 µM.
Turning to `CC(C)c1ccc2c(c1)CC[C@H]1[C@](C)(C(=O)N[C@H](Cc3ccccc3)C(=O)Nc3ccc(F)cc3)CCC[C@]21C`, the IC50 in the assay on HCT-116 stood at 27.4 µM; in the assay on HepG2, 27.1 µM; in the assay on HeLa, 10.8 µM; in the assay on NCI-H460 it was 22.8 µM; in assay [1] it was 21 µM; in the assay with SK-OV-3 it was 20.1 µM.
As to `CC(C)c1ccc2c(c1)CC[C@H]1[C@](C)(C(=O)N[C@H](Cc3ccccc3)C(=O)Nc3ccccc3)CCC[C@]21C`, the IC50 was 30.3 µM with HCT-116; 27.7 µM in the assay on HepG2; 18.9 µM in the assay with HeLa; 28.2 µM with NCI-H460; 16.7 µM in assay [1]; 27.4 µM in the assay with SK-OV-3.
As to `Cc1cccc(NC(=O)[C@@H](Cc2ccccc2)NC(=O)[C@]2(C)CCC[C@]3(C)c4ccc(C(C)C)cc4CC[C@@H]23)c1`, the IC50 amounted to 32.5 µM in the assay with HCT-116; 26.9 µM in the assay on HepG2; 18.2 µM with HeLa; 32.4 µM in the assay with NCI-H460; 34.6 µM in assay [1]; 29.8 µM in the assay with SK-OV-3.
Turning to `CC(C)c1ccc2c(c1)CC[C@H]1[C@](C)(C(=O)N[C@H](Cc3ccccc3)C(=O)Nc3ccc(Cl)cc3)CCC[C@]21C`, the IC50 with HCT-116 is 37.8 µM; in the assay on HepG2, 26.3 µM; in the assay on HeLa, 12.2 µM; in the assay with NCI-H460 it was 15.8 µM; in assay [1] it was 33.6 µM; in the assay with SK-OV-3, 26.3 µM.
Take `CC(C)c1ccc2c(c1)CC[C@H]1[C@](C)(C(=O)N[C@H](Cc3ccccc3)C(=O)Nc3cccc(Br)c3)CCC[C@]21C`: the IC50 came to 44.1 µM in the assay with HCT-116; 22.9 µM with HepG2; 25.1 µM with HeLa; 33.3 µM with NCI-H460; 19.9 µM in assay [1]; 38.8 µM in the assay on SK-OV-3.
Turning to `Cc1ccc(NC(=O)[C@@H](Cc2ccccc2)NC(=O)[C@]2(C)CCC[C@]3(C)c4ccc(C(C)C)cc4CC[C@@H]23)cc1C`, the IC50 in the assay with HCT-116 amounted to 32.1 µM; in the assay on HepG2 it was 42.8 µM; in the assay with HeLa, 14.3 µM; in the assay on NCI-H460, 37 µM; in assay [1], 48.2 µM; with SK-OV-3 it was 51.8 µM.
With `CC(C)c1ccc2c(c1)CC[C@H]1[C@](C)(C(=O)N[C@H](Cc3ccccc3)C(=O)Nc3ccc(C(F)(F)F)cc3)CCC[C@]21C`, the IC50 turned out to be 27.4 µM in the assay on HCT-116; 21.6 µM with HepG2; 10.5 µM with HeLa; 28.9 µM with NCI-H460; 36.1 µM in assay [1]; 36.3 µM in the assay on SK-OV-3.
On to `CC(C)c1ccc2c(c1)CC[C@H]1[C@](C)(C(=O)N[C@H](Cc3ccccc3)C(=O)Nc3cccc([N+](=O)[O-])c3)CCC[C@]21C`, for which the IC50 in the assay on HCT-116 came to 27.4 µM; in the assay with HepG2 it was 25.3 µM; in the assay on HeLa, 12.8 µM; with NCI-H460, 32.8 µM; in assay [1] it was 27.1 µM; in the assay on SK-OV-3, 20.1 µM.
On to `CC(C)c1ccc2c(c1)CC[C@H]1[C@](C)(C(=O)N[C@H](Cc3ccccc3)C(=O)Nc3ccccc3Cl)CCC[C@]21C`, for which the IC50 in the assay with HCT-116 amounted to 25.5 µM; with HepG2 it was 25.3 µM; with HeLa, 10.3 µM; with NCI-H460, 15.2 µM; in assay [1], 15.8 µM; in the assay on SK-OV-3, 13.5 µM.
As for `CC(C)c1ccc2c(c1)CC[C@H]1[C@](C)(C(=O)N[C@H](Cc3ccccc3)C(=O)Nc3ccc(Br)cc3)CCC[C@]21C`, the IC50 with HCT-116 is 35.3 µM; in the assay with HepG2, 34.6 µM; in the assay on HeLa, 15.2 µM; with NCI-H460, 28.7 µM; in assay [1], 16.9 µM; in the assay with SK-OV-3 it was 28.7 µM.
Regarding `CC(C)c1ccc2c(c1)CC[C@H]1[C@](C)(C(=O)O)CCC[C@]21C` [DEHYDROABIETIC ACID], the IC50 in the assay with HCT-116 came to 35.2 µM; with HepG2, 76.8 µM; in the assay with HeLa, 29.4 µM; in the assay with NCI-H460 it was 80.5 µM; in assay [1] it was 34.7 µM; with SK-OV-3, 75 µM.
On to `COc1ccc(OC)c(NC(=O)[C@@H](Cc2ccccc2)NC(=O)[C@]2(C)CCC[C@]3(C)c4ccc(C(C)C)cc4CC[C@@H]23)c1`, for which the IC50 came to 36.8 µM in the assay on HCT-116; 38.1 µM in the assay with HepG2; 19.3 µM in the assay with HeLa; 27.4 µM in the assay with NCI-H460; 56.3 µM in assay [1]; 53.8 µM in the assay with SK-OV-3.
Turning to `CC(C)c1ccc2c(c1)CC[C@H]1[C@](C)(C(=O)N[C@H](Cc3ccccc3)C(=O)Nc3ccc(F)c(Cl)c3)CCC[C@]21C`, the IC50 is 39.3 µM in the assay on HCT-116; 32.9 µM in the assay with HepG2; 11.1 µM with HeLa; 26.8 µM in the assay on NCI-H460; 26.1 µM in assay [1]; 30.5 µM in the assay on SK-OV-3.

What is called IC50 is the concentration at which inhibition is half-maximal.
